PMC2748801 (Journal of the American Chemical Society, 2009)
Square brackets hold non-standard residues; d marks the D form. Ends that are not written are not given here. Orn = NCCC[C@H](N)C(=O)O; Dab = NCC[C@H](N)C(=O)O; Dap = NC[C@H](N)C(=O)O

Experiments:
[1] = test system: hairpin from IRES domain IV of HCV (IRES); assay type: binding; settings: for Discrimination ratio against IRES RNA: average Kd against other hairpins (RRE, TAR, 16S A-site)/Kd against IRES; for Kd against IRES hairpin (in words): fluorescence anisotropy, 3i and 3j relative to 3d
[2] = Circular dichroism, α-helical content of peptide alone; assay type: physicochemical; settings: CD; for helicity (first value): 10 mM H3PO4, 20 °C; for helicity (second value): 50% TFE in 10 mM H3PO4, 20 °C
In short: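 Far-UV CD spectra of each free peptide, with no RNA, at 20 °C under temperature control, in 10 mM H3PO4 and in 50% TFE in the same buffer. Scans ran 190–250 nm with 1 nm bandwidth, 0.5 nm data pitch, 20 nm/min, 16 s response and 0.1 cm path, averaging three accumulations. α-Helical content was calculated from the spectra.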

Row | Substance | Discrimination ratio against IRES RNA [1] | Kd against IRES hairpin (in words) [1] | helicity (first value) [2] | helicity (second value) [2]
1 | Ac-LKKLLKLLKKLLKWAG-NH2 [2u] | 14 | subnanomolar | 20% | 52%
2 | Ac-LKKLLKLLKKLWKLAG-NH2 [2t] | 5.8 | – | 12% | 58%
3 | Ac-LKKLLKLLKKWLKLAG-NH2 [2s] | 5.8 | – | 27% | 60%
4 | Ac-LKKLLKLWKKLLKLAG-NH2 [2r] | 0.67 | – | 14% | 59%
5 | Ac-LKKLLKWLKKLLKLAG-NH2 [2q] | 15 | subnanomolar | 19% | 71%
6 | Ac-LKKLWKLLKKLLKLAG-NH2 [2p] | 3.3 | – | 20% | 56%
7 | Ac-LKKWLKLLKKLLKLAG-NH2 [2o] | 5.5 | – | 4.6% | 52%
8 | Ac-WKKLLKLLKKLLKLAG-NH2 [2n] | 2.4 | subnanomolar | 48% | 65%
9 | LKKLLKLLKKLL[Dab]LAG [2h] | 2.0 | – | 24% | 34%
10 | LKKLLKLLKKLL[Dap]LAG [2i] | 12 | – | 39% | 54%
11 | LKKLLKLLKKLL[Dap]WAG [3g] | 9.4 | – | 41% | 63%
12 | LKKLLKLLKKLL[Orn]LAG [2g] | 3.3 | – | 36% | 53%
13 | LKKLLKLL[Dab]KLLKLAG [2e] | 6.5 | – | 43% | 57%
14 | LKKLLKLL[Dap]KLLKLAG [2f] | 0.6 | – | 25% | 57%
15 | LKKLLKLL[Orn]KLLKLAG [2d] | 9.1 | – | 28% | 57%
16 | LKKLLKLL[Orn]KLLKWAG [3f] | 1.0 | – | 36% | 58%
17 | LKKLLKLL[Orn]KLL[Dap]LAG [2k] | 25 | – | 48% | 61%
18 | LKKLLKLL[Orn]KLL[Dap]WAG [3h] | 1.6 | – | 12% | 56%
19 | LKKLLKWLKKLL[Dap]LAG [3c] | 17 | – | 29% | 36%
20 | LKKLLKWL[Orn]KLLKLAG [3b] | 4.2 | – | 34% | 52%
21 | LKKLLKWL[Orn]KLL[Dap]LAG [3d] | 45 | – | 32% | 38%
22 | LKKLL[Dab]LLKKLLKLAG [2b] | 6.3 | – | 23% | 63%
23 | LKKLL[Dab]LLKKLLKWAG [3e] | 28 | – | 39% | 45%
24 | LKKLL[Dab]LLKKLL[Dap]LAG [2l] | 13 | – | 40% | 50%
25 | LKKLL[Dab]LL[Orn]KLLKLAG [2j] | 6.3 | – | 49% | 57%
26 | LKKLL[Dab]LL[Orn]KLL[Dap]LAG [2m] | 4.9 | – | 49% | 69%
27 | LKKLL[Dab]WLKKLLKLAG [3a] | 10 | – | 29% | 55%
28 | LKKLL[Dap]LLKKLLKLAG [2c] | 2.4 | – | 26% | 61%
29 | LKKLL[Orn]LLKKLLKLAG [2a] | 2.5 | – | 13% | 82%
